Bioassay records from PubChem BioAssay.
MT stabilize HCS = microtubule stabilizers in HeLa cells, primary screen, imaging, high-content imaging | HeLa tubulin immunostaining HCS, 24 h; share of cells brighter than vehicle mean+2SD | % tubulin-high responders, % at 10 µM | hit rate 0.83% among 200,000 | AID 2205, 2009;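 active = plate Z-score above 3 for both tubulin-high and condensed-nucleus cell shares, with cell loss under 80%, at 10 µM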;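 note: anti alpha tubulin signal scored within the nucleus-defined area of each cell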
bCat nuc transl = modulators of beta-catenin nuclear translocation, primary screen, imaging, HeLa cells, immunofluorescence, high-content; AID 1665, 2009; nuclear translocation activity, % at 5 µM; hit rate 0.3% among 190,000;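 active = nuclear translocation activity above 50% at 5 µM, with a well cell count of 50 or more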;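 note: per-cell ratio of nuclear to cytoplasmic median beta-catenin stain intensity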
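System: Human HeLa cells, endogenous beta-catenin | Compound dosing: 5 µM primary, 0.02–20 µM confirmation | Timing: 24 h compound exposure at 37°C, 5% CO2 | Measured by: Fluorescence imaging of beta-catenin antibody stain plus DAPI | Read-out basis: % activation of per-cell nuclear versus cytoplasmic median beta-catenin signal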
Autophagy mod = autophagy modulators in MEF cells, primary screen, imaging, high-content, MEF GFP-LC3 | MEF GFP-LC3 puncta imaging; test concentration mostly 10 µM | calls only at 10 µM (by protocol) | hit rate 0.98% among 190,000 | AID 463193, 2010;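 active = percentage of spot-positive cells more than 3 SD above its plate mean, without a fluorescence outlier flag or 80% toxicity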
Dynein transport = inhibitors of GR-EGFP nuclear translocation, primary screen, dynein cargo transport inhibitor project, imaging, high-content, 3617.4 mouse cells; test concentration mostly 20 µM; stimulated with dexamethasone, 1 µM; hits give low values; z-score, hits read low; hit rate 0.47% among 220,000;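 active = plate z-score of nuclear minus cytoplasmic receptor signal below a set negative limit, without overly bright fluorescence or cell loss, cut at about -3.5 in these data, passing the limit was not always enough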;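 note: z-score of nuclear minus cytoplasmic ring GR-EGFP intensity difference per well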
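Buffer or medium: tet-free, stripped-serum medium; reagent: dexamethasone at 1.0 µM final, 30 min; incubation: 48 h induction, 1 h compound, 30 min dex at 37 °C; measured by: formaldehyde fixation, Hoechst nuclear stain, 10x automated fluorescence imaging; read-out: nuclear-to-cytoplasmic GR-EGFP distribution per well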
Lmaj promast = Leishmania major promastigote growth inhibition, primary screen; Leishmania major promastigotes, resazurin fluorescence viability; inhibition, % at 10 µM; hit rate 9% among 200,000; AID 1063, 2008; in the data active = inhibition above about 50%;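 note: promastigotes grown with compound for 44 hours at 28 °C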
CHOP inh = inhibitors of CHOP promoter induction, primary screen, cell-based, unfolded protein response, luciferase reporter | AID 2732, 2010 | inhibition, % at 10 µM | hit rate 3.8% among 220,000 | CHO-K1 CHOP-promoter luciferase, tunicamycin-induced, 15-18 h;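 active = compounds that reduced the stress-induced luciferase reporter signal by more than about 70% of percent inhibition, limit read from the data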
Dynein inh conf = dynein cargo transport inhibitors, GR-EGFP translocation, confirmation, imaging, high-content imaging, GR-EGFP cells. 3617.4 GR-EGFP nuclear translocation imaging, dexamethasone-induced. calls only at 20 µM. shares compounds with Dynein transport. hit rate 69% among 1,000;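 active = inhibition of receptor movement into the nucleus at or above a set limit in both runs, with normal cell brightness and cell count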;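 note: dexamethasone at 1 µM final in well for 30 min; nuclear minus cytoplasmic GR-EGFP mean intensity difference in channel 2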
CHOP confirm = retest of CHOP induction inhibitors, confirmation, cell-based | hit rate 45% among 2,100 | inhibition, % at 10 µM | shares compounds with CHOP inh | CHO-CHOP promoter luciferase reporter, tunicamycin-induced, luminescence | AID 504437, 2011;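 active = mean of three repeat readings of reporter signal inhibition above a set limit, cut at about 70% in these data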
Large screens that a line does not name were inactive (follow-up assays come after a bar, where shown). Rows were chosen to be rich in hits. Some 12% of all compounds tested hit in one or more screens of this group.

COc1ccccc1NC(=O)Cn1nnc(-c2ccccc2NC(=O)c2ccco2)n1	none
O=C(NNC(=O)C1CC1)c1cc2cc3ccccc3nc2s1	none
CN(C)CC(C(=O)c1ccccc1)c1ccccc1 (stereo unspecified)	Dynein transport -3.72, Lmaj promast 100.2 (no result: bCat nuc transl, CHOP inh) | Dynein inh conf active | CHOP confirm inactive
CC(=O)N1CSCC1C(=O)NNS(=O)(=O)c1ccccc1 (stereo unspecified)	none (no result: MT stabilize HCS, Autophagy mod, Lmaj promast)
O=C(CCCN1C(=O)c2cccc3cccc(c23)C1=O)Nc1ccon1	none
O=C(/C=C/c1cccc([N+](=O)[O-])c1)n1cnc2ccccc21	Dynein transport -5.07, CHOP inh 107.3 | Dynein inh conf active | CHOP confirm 116.2
CCCNC(=O)c1nnsc1S(=O)c1ccc(Cl)cc1 (stereo unspecified)	Dynein transport -4.76, Lmaj promast 100.4, CHOP inh 107.2 | Dynein inh conf active | CHOP confirm 140.8
CSc1nc(C)c(Cc2ccccc2)c(=O)[nH]1	none
Cc1ccccc1N1C(=O)CC(Sc2nnc(-c3ccccc3)o2)C1=O (stereo unspecified)	Dynein transport -7.27, CHOP inh 108.3 | Dynein inh conf active | CHOP confirm inactive
O=C1CN(C(=O)c2ccco2)C(c2ccccc2)c2cc(Cl)ccc2N1 (stereo unspecified)	none
CC(=O)Cn1ncc(Br)c(Br)c1=O	Autophagy mod active, Dynein transport -4.59, Lmaj promast 71.2, CHOP inh 104.8 | Dynein inh conf active | CHOP confirm inactive
CCCNC(=O)c1nnsc1S(=O)(=O)c1ccc(Cl)cc1	Dynein transport -4.2, CHOP inh 107.5 | Dynein inh conf active | CHOP confirm 140.6
CCC(=O)Nc1nnc(-c2ccco2)o1	none
Cc1ccccc1CS(=O)(=O)c1nnc([C@H](CC(C)C)NC(=O)OC(C)(C)C)o1	Dynein transport -3.73, CHOP inh 107.5 | Dynein inh conf active | CHOP confirm 122.8
Oc1ccc(Br)cc1-c1cc(-c2ccccc2)n[nH]1	none
O=c1[nH]c(CN2CCCCC2)nc2c1C1(CCCC1)Cc1ccccc1-2	none (no result: bCat nuc transl, CHOP inh)
CCNc1nc(NCC)nc(SCCOc2ccc(C)cc2)n1	none
COc1ccc(-c2cc(C(F)(F)F)nc(S(C)(=O)=O)n2)cc1	Dynein transport -5.32, Lmaj promast 100.4, CHOP inh 106.1 (no result: bCat nuc transl) | Dynein inh conf inactive | CHOP confirm inactive
CNC(=O)c1nnsc1S(=O)c1ccc(Cl)cc1 (stereo unspecified)	Dynein transport -4.99, Lmaj promast 100.3, CHOP inh 107.4 | Dynein inh conf active | CHOP confirm inactive
Cc1nc2ccc(S(=O)(=O)N(C)CC(=O)Nc3ccccc3F)cc2s1	none
O=S(=O)(Nc1cccc(-c2ccc3nncn3n2)c1)c1ccc(Cl)s1	none
O=C(Nc1ncc(Cc2cccc([N+](=O)[O-])c2)s1)c1ccco1	none
CS(=O)(=O)c1nc(-c2ccc(F)cc2)cc(C(F)(F)F)n1	CHOP inh 106.1 | Dynein inh conf inactive | CHOP confirm 110.1
Cc1cc(C)nc(-n2nc(C)c(C3(O)C(=O)Nc4ccccc43)c2N)n1 (stereo unspecified)	none (no result: bCat nuc transl)
C=C(C)C1CC=C(C)/C(=N/NC(=O)COc2ccccc2C)C1 (stereo unspecified)	none
COc1ccc(CN2CCC(C(=O)N(C)CCc3ccc(OC)c(OC)c3)CC2)c(OC)c1	none
O=C(OCn1ncc(Br)c(Br)c1=O)c1c(F)cccc1F	Autophagy mod active, Dynein transport -4.76, Lmaj promast 100.4 (no result: CHOP inh) | Dynein inh conf active | CHOP confirm 124.7
